Several values for one entry are separate records, joined by “and”; a condition that tells them apart may be missing. Identical values can stand only once.
Assays:
D(2) dopamine receptor = D(2) dopamine receptor (Rattus norvegicus, UniProt P61169); test: Ability to bind to Dopamine receptor D2 in vitro in rat sriatal membranes using [3H]spiperone radioligand; format: cell membranes
Outline: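 Rat striatal membranes with [3H]spiperone; ketanserin 50 nM in buffer to block 5-HT2A binding; nonspecific binding with (±)-butaclamol 5 μM; 50 mM potassium phosphate pH 7.4; 37 °C, 30 min; vacuum filtration onto glass fiber, scintillation counting. Ki via Cheng-Prusoff from ≥3 experiments, 10 concentrations in triplicate.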

Rattus norvegicus [1] = test: Effect of compound administered 60 min before the test in the forced swimming test in Rat (8 rats per group) at 5 mg/kg; format: functional
Outline: (§1)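 Male Wistar rats, n=8/group; forced swim per Porsolt: 15 min pretest in cylinders with 15 cm water at 25 °C, retest 24 h later; total immobility over 5 min. Drug ip 60 min before test; imipramine in saline, test compound suspended in 1% Tween 80; Dunnett test vs vehicle.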

[2] = molecular target: T1, 5-hydroxytryptamine receptor 1A (Mus musculus) (UniProt Q64264); test: The hypothermia produced in mice was regarded as a measure of presynaptic 5-HT1A receptor agonistic activity; Agonist; format: functional; details: filed as agonist
T1 sequence (whole entry): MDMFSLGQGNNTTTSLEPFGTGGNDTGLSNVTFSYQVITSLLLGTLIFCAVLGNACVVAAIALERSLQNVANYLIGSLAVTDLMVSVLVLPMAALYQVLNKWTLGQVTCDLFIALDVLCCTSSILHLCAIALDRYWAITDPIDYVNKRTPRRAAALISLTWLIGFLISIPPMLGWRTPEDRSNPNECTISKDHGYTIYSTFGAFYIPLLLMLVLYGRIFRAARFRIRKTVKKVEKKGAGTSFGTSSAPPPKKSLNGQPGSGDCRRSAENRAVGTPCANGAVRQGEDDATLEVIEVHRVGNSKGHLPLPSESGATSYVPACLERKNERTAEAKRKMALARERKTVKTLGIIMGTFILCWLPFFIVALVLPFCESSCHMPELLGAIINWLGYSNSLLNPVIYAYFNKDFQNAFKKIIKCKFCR

Rattus norvegicus [3] = test: Effect of compound administered 60 min before the test in the forced swimming test in Rat (8 rats per group) at 10 mg/kg; format: functional; outline: as §1
[4] = molecular target: T2, Adrenergic receptor alpha-1 (Rattus norvegicus, UniProt P15823+P23944+P43140); test: Ability to bind to alpha-1 adrenergic receptor in vitro in cortex of the rat brain using [3H]prazosin radioligand; format: tissue-based
T2 sequence (P15823 whole entry): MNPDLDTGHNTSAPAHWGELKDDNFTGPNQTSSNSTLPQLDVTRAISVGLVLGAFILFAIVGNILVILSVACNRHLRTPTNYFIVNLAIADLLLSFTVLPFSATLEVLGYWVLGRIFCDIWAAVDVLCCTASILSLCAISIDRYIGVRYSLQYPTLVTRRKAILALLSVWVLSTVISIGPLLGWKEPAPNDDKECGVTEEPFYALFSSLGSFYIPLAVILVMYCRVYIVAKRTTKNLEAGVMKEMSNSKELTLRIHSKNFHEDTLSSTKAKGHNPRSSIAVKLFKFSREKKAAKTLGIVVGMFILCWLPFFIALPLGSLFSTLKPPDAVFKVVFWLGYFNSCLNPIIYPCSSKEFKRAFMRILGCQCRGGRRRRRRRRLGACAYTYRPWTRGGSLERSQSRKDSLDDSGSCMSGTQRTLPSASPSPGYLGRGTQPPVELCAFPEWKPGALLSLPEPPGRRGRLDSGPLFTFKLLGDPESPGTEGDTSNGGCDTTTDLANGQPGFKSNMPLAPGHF
T2 sequence (P23944 whole entry): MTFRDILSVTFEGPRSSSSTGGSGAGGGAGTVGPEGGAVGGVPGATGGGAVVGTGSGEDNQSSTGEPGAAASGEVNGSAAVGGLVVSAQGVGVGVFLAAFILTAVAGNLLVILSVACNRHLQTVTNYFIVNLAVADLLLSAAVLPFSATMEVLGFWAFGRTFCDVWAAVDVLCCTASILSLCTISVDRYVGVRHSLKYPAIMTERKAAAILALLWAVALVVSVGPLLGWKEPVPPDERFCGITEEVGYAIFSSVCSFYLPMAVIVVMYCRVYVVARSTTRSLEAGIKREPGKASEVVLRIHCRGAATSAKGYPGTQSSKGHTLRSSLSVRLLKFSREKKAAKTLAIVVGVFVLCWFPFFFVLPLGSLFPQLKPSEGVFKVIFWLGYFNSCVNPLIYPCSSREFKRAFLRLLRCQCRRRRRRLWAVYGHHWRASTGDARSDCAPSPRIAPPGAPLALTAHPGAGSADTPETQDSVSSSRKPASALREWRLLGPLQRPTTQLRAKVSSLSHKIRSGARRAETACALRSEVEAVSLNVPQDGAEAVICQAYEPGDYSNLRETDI
T2 sequence (P43140 whole entry): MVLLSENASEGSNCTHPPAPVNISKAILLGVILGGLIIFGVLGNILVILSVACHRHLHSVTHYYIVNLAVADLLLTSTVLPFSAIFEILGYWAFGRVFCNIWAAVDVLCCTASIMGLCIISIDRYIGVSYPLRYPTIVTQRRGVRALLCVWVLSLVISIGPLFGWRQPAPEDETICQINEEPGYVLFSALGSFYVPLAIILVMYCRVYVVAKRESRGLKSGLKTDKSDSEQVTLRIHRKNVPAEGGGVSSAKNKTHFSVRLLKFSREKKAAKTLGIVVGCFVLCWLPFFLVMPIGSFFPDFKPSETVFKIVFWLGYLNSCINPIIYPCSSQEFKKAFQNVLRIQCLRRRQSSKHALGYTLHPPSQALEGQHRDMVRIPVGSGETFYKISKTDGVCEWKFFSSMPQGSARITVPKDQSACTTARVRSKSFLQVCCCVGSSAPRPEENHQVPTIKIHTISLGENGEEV
Outline: (§2)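 Competition binding in rat brain tissue: hippocampus with [3H]-8-OH-DPAT (5-HT1A); cortex with [3H]-ketanserin (5-HT2A) or [3H]-prazosin (α1). Ki from at least three experiments using 10–14 concentrations (10⁻¹⁰–10⁻⁵ M), each in triplicate.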

Rattus norvegicus [5] = test: Effect of compound administered 60 min before the test in the forced swimming test in Rat (8 rats per group) at 20 mg/kg; format: functional; outline: as §1
[6] = molecular target: 5-hydroxytryptamine receptor 2A (Rattus norvegicus, UniProt P14842); test: Ability to bind to central serotonin 5-hydroxytryptamine 2A receptor in vitro in cortex of the rat brain using [3H]ketanserin radioligand; format: tissue-based; outline: as §2
Chain of 5-hydroxytryptamine receptor 2A (P14842 whole entry): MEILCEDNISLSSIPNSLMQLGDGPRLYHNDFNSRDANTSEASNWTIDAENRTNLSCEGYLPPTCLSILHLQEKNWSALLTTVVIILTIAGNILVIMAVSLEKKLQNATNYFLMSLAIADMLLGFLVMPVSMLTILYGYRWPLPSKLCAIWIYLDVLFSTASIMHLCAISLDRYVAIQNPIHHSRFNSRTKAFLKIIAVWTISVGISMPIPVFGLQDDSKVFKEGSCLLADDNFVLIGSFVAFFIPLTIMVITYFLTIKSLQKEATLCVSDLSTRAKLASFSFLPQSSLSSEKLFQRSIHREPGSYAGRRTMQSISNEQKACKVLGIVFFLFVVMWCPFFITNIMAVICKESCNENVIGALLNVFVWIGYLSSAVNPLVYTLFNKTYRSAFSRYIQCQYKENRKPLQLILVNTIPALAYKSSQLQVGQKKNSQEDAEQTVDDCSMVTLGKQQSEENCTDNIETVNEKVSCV

Rattus norvegicus [7] = test: Effect of Compound administered 60 min before the test in the conflict drinking test in rat (n = 8 rats/group) at 5 mg/kg; format: functional
Outline: (§3)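 Male Wistar rats (250-300 g), compound suspended in 1% aqueous Tween 80, given ip (2 mL/kg) 60 min before test. Rats adapted 10 min to chamber, water-deprived 24 h, readapted 10 min with bottle, 30 min home-cage drinking, deprived another 24 h. After 30 s free drinking, licks punished by 0.5 mA shock; shocks accepted in 5 min counted. n=8/group; ANOVA with Dunnett test.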

[8] = molecular target: T3, 5-hydroxytryptamine receptor 1A (Rattus norvegicus, UniProt P19327); test: Ability to bind to central serotonin 5-hydroxytryptamine 1A receptor in vitro in hippocampus of the rat brain using [3H]8-OH-DPAT radioligand; format: tissue-based; outline: as §2
T3 sequence (P19327 whole entry): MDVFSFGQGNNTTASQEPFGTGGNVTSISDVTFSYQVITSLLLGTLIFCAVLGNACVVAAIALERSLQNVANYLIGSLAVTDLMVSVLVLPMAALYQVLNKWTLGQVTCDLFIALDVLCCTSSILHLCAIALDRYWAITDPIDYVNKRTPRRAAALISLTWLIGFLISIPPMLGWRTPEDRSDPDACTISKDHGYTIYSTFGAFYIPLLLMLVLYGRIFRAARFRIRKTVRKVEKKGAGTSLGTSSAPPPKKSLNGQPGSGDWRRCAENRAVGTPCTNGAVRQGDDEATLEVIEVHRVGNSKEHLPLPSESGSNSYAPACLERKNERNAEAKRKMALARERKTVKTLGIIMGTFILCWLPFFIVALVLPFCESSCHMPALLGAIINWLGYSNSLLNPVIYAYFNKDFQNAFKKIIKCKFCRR

[9] = molecular target: T1, 5-hydroxytryptamine receptor 1A (Mus musculus); test: Compound was tested for hypothermia with the activation of presynaptic 5-HT1A receptor agonist (8-OH-DPAT) in mice; Antagonist; format: functional; details: filed as antagonist
Mus musculus = organism: Mus musculus; test: Ability to inhibit 8-OH-DPAT-induced hypothermia was taken as a measure of presynaptic antagonistic activity; Antagonist; format: functional, organism-based; details: filed as antagonist
Rattus norvegicus [10] = test: Effect of Compound administered 60 min before the test in the conflict drinking test in rat (n = 8 rats/group) at 2.5 mg/kg; format: functional; outline: as §3
Rattus norvegicus [11] = test: Effect of compound administered 60 min before the test in the forced swimming test in Rat (8 rats per group) at 40 mg/kg; format: functional; outline: as §1
Rattus norvegicus [12] = test: Effect of compound administered 60 min before the test in the forced swimming test in Rat (8 rats per group) at 30 mg/kg; format: functional; outline: as §1

Chain of D(2) dopamine receptor (P61169 whole entry): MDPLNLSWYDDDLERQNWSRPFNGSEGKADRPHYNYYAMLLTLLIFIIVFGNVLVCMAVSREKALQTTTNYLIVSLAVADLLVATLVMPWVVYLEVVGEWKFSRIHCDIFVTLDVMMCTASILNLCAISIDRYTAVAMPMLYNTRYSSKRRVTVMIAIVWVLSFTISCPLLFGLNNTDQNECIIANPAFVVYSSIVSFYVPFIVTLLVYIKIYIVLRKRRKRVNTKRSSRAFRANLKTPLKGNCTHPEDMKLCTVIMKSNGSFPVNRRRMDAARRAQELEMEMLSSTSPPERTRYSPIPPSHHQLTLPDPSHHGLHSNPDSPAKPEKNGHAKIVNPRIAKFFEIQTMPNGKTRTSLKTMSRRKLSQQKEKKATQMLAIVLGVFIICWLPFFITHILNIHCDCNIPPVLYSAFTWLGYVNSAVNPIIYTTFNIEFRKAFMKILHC

Molecule `Cn1c(=O)c2c(nc3nc(NCCCN4CCN(c5ccccc5)CC4)c(Br)cn32)n(C)c1=O` has a Ki (D(2) dopamine receptor) of 414 nM, an Effect (Rattus norvegicus [1]) of 73.1% and an Immobility time (Rattus norvegicus [1]) of 173.9 s. For the same molecule, the Functional profile [2] was “Agonist”, the Effect (Rattus norvegicus [3]) was 64.4% and the Immobility time (Rattus norvegicus [3]) was 153.1 s. It also gave a Ki [4] of 11 nM, an Effect (Rattus norvegicus [5]) of 69.6% and an Immobility time (Rattus norvegicus [5]) of 165.6 s. The Ki [6] was 297 nM, the Effect (Rattus norvegicus [7]) was 491.9% and the “No. of shocks accepted/5 min” value (Rattus norvegicus [7]) was 36.4. The Ki [8] was 11 nM.

`Cn1c(=O)c2c(nc3nc(NCCN4CCN(c5ccccc5)CC4)ccn32)n(C)c1=O` was tested, and the Functional profile [9] was “Antagonist”, the Functional profile (Mus musculus) was “Antagonist” and the Ki [6] was 326 nM. For the same molecule, the Ki [8] was 11.5 nM.

`CN1C(=O)CN=C(c2ccccc2)c2cc(Cl)ccc21` [DIAZEPAM] was tested, and the Effect (Rattus norvegicus [10]) was 306.5% and 685.7%, the “No. of shocks accepted/5 min” value (Rattus norvegicus [10]) was 23.6 and 52.8 and the Effect (Rattus norvegicus [7]) was 533.8%. The “No. of shocks accepted/5 min” value (Rattus norvegicus [7]) was 41.1.

With `CN(C)CCCN1c2ccccc2CCc2ccccc21` [IMIPRAMINE] the Effect (Rattus norvegicus [5]) was 81.9%, the Immobility time (Rattus norvegicus [5]) was 155 s and the Effect (Rattus norvegicus [11]) was 52.7%. The Immobility time (Rattus norvegicus [11]) was 99.7 s, the Effect (Rattus norvegicus [12]) was 63.3% and the Immobility time (Rattus norvegicus [12]) was 120.4 s.
